Tests used:
[1] = molecular target: T1, Mitogen-activated protein kinase kinase kinase 5 (Homo sapiens) (UniProt Q99683); experiment: Binding affinity to ASK1 (unknown origin) assessed as change in melting temperature at 1 uM by SYPRO orange dye-based DSF analysis
T1 sequence (whole entry): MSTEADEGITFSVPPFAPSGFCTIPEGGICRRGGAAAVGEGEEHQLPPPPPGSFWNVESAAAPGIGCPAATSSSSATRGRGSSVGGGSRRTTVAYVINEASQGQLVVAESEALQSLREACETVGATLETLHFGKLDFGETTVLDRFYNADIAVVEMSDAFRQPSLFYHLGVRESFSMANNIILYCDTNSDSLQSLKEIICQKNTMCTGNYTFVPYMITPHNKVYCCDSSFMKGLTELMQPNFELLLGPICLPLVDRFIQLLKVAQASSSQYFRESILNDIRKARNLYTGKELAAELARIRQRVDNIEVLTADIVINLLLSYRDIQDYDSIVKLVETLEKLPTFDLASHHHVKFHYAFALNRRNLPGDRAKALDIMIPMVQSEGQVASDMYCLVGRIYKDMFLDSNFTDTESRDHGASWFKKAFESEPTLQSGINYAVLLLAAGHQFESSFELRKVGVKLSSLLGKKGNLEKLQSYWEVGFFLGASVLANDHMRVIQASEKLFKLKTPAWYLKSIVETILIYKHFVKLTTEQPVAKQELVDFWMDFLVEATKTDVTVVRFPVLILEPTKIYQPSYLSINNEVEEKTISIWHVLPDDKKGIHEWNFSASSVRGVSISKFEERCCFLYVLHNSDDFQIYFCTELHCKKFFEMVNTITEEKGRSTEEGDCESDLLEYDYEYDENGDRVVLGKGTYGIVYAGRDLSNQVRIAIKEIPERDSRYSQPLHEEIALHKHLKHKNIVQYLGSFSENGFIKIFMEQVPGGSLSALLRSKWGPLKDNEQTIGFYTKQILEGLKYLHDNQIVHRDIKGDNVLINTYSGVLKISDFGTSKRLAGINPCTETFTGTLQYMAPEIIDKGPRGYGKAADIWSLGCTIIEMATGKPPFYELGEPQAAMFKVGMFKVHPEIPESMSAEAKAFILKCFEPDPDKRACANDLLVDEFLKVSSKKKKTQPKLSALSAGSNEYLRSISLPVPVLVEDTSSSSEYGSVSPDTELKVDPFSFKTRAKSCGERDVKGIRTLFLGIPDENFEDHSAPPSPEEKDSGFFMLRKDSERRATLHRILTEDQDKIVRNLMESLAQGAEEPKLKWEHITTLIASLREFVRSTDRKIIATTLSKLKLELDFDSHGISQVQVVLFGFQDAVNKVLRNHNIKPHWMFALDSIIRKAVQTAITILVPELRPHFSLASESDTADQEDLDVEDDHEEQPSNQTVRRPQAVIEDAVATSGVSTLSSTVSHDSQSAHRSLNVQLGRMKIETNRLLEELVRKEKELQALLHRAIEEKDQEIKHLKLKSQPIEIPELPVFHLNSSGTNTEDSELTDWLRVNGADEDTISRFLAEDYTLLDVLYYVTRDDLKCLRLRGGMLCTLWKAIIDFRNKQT
How it was run: (§1)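 Differential scanning fluorimetry: each compound's melting-temperature shift (ΔTm, °C) was measured on the kinase protein. Compounds giving a TAOK2 ΔTm above 0.5 °C were also run against p38 and ASK1. Selectivity (ΔΔTm) was taken as the TAOK2 ΔTm minus the p38 or ASK1 ΔTm.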

[2] = molecular target: MAP kinase p38 (Homo sapiens) (UniProt O15264+Q15759+Q16539+P53778); experiment: Binding affinity to p38 (unknown origin) assessed as change in melting temperature at 1 uM by SYPRO orange dye-based DSF analysis; assay type: protein assay; how it was run: as §1
[3] = molecular target: T2, Serine/threonine-protein kinase TAO2 (Rattus norvegicus) (UniProt Q9JLS3); experiment: Binding affinity to rat TAOK2 (1 to 320 residues) expressed in Baculovirus/insect cell expression system assessed as change in melting temperature at 1 uM by SYPRO orange dye-based DSF analysis; how it was run: as §1
T2 sequence (whole entry): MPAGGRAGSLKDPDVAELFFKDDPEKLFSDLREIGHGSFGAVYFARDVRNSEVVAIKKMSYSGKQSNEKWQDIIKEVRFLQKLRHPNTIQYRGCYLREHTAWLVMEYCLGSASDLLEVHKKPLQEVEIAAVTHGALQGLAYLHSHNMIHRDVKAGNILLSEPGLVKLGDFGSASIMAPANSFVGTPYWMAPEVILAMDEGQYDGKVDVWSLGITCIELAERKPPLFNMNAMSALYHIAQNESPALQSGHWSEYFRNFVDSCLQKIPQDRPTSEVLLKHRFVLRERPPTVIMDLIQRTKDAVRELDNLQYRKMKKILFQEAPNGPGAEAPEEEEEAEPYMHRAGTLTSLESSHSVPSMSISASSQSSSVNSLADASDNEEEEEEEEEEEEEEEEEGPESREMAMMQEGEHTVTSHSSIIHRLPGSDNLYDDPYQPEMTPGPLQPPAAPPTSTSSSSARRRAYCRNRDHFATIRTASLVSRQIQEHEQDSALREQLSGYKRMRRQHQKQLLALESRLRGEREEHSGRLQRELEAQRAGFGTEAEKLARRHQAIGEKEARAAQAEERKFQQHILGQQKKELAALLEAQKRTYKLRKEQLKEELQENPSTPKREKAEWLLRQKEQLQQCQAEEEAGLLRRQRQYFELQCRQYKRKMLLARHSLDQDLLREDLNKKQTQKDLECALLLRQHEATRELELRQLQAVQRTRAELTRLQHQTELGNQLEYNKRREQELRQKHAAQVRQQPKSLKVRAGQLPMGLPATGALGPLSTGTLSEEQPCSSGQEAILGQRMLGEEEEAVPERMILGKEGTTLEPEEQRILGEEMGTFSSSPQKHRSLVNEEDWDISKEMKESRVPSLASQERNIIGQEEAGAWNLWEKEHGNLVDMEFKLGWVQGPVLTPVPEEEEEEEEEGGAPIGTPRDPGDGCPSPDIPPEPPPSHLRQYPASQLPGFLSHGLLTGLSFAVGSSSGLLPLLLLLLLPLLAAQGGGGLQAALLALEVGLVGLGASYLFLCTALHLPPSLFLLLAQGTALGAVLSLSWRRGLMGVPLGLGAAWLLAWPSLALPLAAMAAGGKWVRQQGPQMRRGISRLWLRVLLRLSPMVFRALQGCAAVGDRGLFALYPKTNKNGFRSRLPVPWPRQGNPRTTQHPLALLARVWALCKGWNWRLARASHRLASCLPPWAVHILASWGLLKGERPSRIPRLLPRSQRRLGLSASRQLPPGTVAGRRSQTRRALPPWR

[4] = molecular target: T3, Serine/threonine-protein kinase TAO2 (Rattus norvegicus, UniProt Q9JLS3); experiment: Inhibition of rat TAOK2 (1 to 320 residues) expressed in Baculovirus/insect cell expression system assessed as remaining activity using MBP as substrate and [32P]ATP measured after 10 mins by Kinase-Glo assay
T3 sequence (Q9JLS3 whole entry): T2 sequence (whole entry)

| Structure (SMILES) | ΔTm [1] | ΔTm [2] | ΔTm [3] | IC50 [4] |
| --- | --- | --- | --- | --- |
| CCC(=O)Nc1nc(C)c(-c2csc(Nc3cc(OC)ccc3OC)n2)s1 | 2.7 °C | 2.8 °C | 3 °C | – |
| c1cc2[nH]c3c(c2c2nonc12)CCCC3 | 0 °C | 2 °C | 1.2 °C | 3 µM |
| CS(=O)(=O)c1ccc2nc(NC(=O)CCCOc3ccc(Cl)cc3)sc2c1 | 1.2 °C | 2 °C | 1.3 °C | – |
| CCOCCCn1c(=S)[nH]c2cc(C(=O)NCC3COc4ccccc4O3)ccc2c1=O (stereo not given) | 2.1 °C | 2 °C | 2 °C | 1.3 to 1.4 µM |
| Cc1ccc(C(=O)CSc2nnc(-c3ccncc3)[nH]2)c(C)c1 | 0.4 °C | 0 °C | 0.7 °C | 5 µM |
| O=C(O)c1cc(-c2ccc(-c3ccccc3[N+](=O)[O-])o2)nc2ccc3ccccc3c12 | 1.7 °C | 1.5 °C | 2.2 °C | 3 µM |
| Cc1ccc(NCCCC(=O)N/N=C/c2cc(Br)cc(Br)c2O)cc1 | 1.2 °C | 1.3 °C | 1.6 °C | 6 µM |
| O=C(NCC1COc2ccccc2O1)c1ccc(NC(=O)c2ccco2)cc1 (stereo not given) | 1.2 °C | 2.2 °C | 1.6 °C | 2 µM |
